In ChEMBL document CHEMBL1153525, “Adenosine A2A receptor-antagonist/dopamine D2 receptor-agonist bivalent ligands as pharmacological tools to detect A2A-D2 receptor heteromers” (J Med Chem, 2009) one finds Activity and Ki data, which are given here for two compounds.

For test [1], the system named is Dopamine D2 receptor (Homo sapiens). Put plainly: Displacement of [3H]YM09151-2 from human A2aR/D2R (long isoform) heteromer expressed in mouse Ltk cells by scintillation counting.
In test [2] the target is Adenosine A2A receptor (Homo sapiens) (UniProt P29274). Put plainly: Agonist activity at human A2aR expressed in HEK293 cells assessed as cAMP accumulation at 10 uM.
Target sequence in this assay (P29274 whole entry, canonical isoform): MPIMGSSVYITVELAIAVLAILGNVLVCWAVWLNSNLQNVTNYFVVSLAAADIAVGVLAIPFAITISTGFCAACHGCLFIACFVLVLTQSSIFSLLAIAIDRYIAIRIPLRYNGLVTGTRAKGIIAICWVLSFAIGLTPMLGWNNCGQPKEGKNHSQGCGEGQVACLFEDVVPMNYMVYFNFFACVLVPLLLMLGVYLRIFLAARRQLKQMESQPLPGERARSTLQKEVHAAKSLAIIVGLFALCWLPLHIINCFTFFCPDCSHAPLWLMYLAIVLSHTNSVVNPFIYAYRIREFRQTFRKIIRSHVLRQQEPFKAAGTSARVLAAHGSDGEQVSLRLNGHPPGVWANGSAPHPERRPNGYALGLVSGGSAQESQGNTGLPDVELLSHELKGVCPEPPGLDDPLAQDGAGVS
For test [3] the target is unchanged. Put plainly: Displacement of [3H]ZM241385 from human A2aR/D2R (long isoform) coexpressed in mouse Ltk cells by scintillation counting. The test is classed as cell-based. The gist of the method:
(§1)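 Mouse Ltk fibroblasts were transiently transfected with human A2AR, human D2R (long isoform) or both, and membranes were prepared 48 h later. Membranes were incubated 2 h at 25 °C in 50 mM Tris-HCl pH 7.4 with 10 mM MgCl2 and 2 U/mL ADA, plus 2.1 nM [3H]ZM241385 or 1.9 nM [3H]YM09151-2 and 1 μM test compound. Bound ligand was counted after filtration and expressed as % of specific binding without displacer; three independent experiments.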
A general note: Loss of bound radioactivity is the signal in a displacement assay; it reports binding, not function.
Target sequence in this assay (P29274 whole entry, canonical isoform): as above

Test [4] in a line: Displacement of [3H]ZM241385 from A2aR dimer in lamb striatum membrane assessed as high affinity macroscopic equilibrium dissociation constant by scintillation counting. Format: cell membranes, Ovis aries. The gist of the method:
(§2)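 Lamb striatal membranes (0.3-0.5 mg protein/mL) were incubated 2 h at 25 °C in 50 mM Tris-HCl pH 7.4 with 10 mM MgCl2 and 2 U/mL ADA. Radioligand was 2.1 nM [3H]ZM241385 (A2AR) or 0.9 nM [3H]YM09151-2 (D2R), against 11 competitor concentrations from 0.1 nM to 50 μM in triplicate. Nonspecific binding used 50 μM unlabeled radioligand. After GF/C filtration, counts were fitted to a two-state dimer model for KDB1 and KDB2; three experiments.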

Test [5] deals with D(2) dopamine receptor (Homo sapiens) (UniProt P14416). Put plainly: Displacement of [3H]YM09151-2 from human D2R expressed in mouse Ltk cells by scintillation counting relative to control. Format: cell-based. The method in brief: as §1
Sequence of D(2) dopamine receptor (Homo sapiens) (P14416 whole entry, canonical isoform): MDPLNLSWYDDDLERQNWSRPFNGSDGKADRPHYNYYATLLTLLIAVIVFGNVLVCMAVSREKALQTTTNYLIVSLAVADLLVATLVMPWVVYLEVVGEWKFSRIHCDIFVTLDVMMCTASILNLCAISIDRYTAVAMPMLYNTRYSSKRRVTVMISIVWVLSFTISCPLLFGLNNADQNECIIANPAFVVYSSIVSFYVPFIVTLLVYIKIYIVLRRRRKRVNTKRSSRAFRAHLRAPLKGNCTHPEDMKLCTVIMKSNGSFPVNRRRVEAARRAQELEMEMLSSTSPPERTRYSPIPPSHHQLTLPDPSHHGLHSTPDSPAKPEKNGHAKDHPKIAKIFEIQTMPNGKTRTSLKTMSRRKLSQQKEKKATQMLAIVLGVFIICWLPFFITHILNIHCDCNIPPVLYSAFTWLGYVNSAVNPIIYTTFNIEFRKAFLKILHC
Test [6] has as its target Adenosine A2A receptor (Homo sapiens) (UniProt P29274). Put plainly: Antagonist activity at human A2aR expressed in HEK293 cells assessed as inhibition of CGS-21680-induced cAMP production at 10 uM. The test is classed as functional, cell-based. The method in brief: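 Human A2AR was transiently expressed in HEK-293 cells, which were held 16 h serum-free with 1.5 U/mL ADA and used 48 h post-transfection. Cells were preincubated 10 min at 37 °C with 50 μM zardaverine, 10 mM MgCl2 and 1.5 U/mL ADA. Ligand at 10 μM was given alone, or 10 min before 200 nM CGS 21680 (10-15 min). cAMP was measured by [3H]cAMP assay, as % of CGS 21680 response; three independent experiments.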
On the technique in general: Cyclic AMP is a second messenger, typically raised through Gs and lowered through Gi signalling.
Target sequence in this assay (P29274 whole entry, canonical isoform): as the sequence (P29274 whole entry, canonical isoform) above

The target is the same in test [7]. Put plainly: Displacement of [3H]ZM241385 from human A2AR expressed in mouse Ltk cells at 1 uM by scintillation counting relative to control.
Target sequence in this assay (P29274 whole entry, looked up, canonical isoform): as the sequence (P29274 whole entry, canonical isoform) above
The target is the same in test [8]. Nature of the test: Displacement of [3H]ZM241385 from human A2aR expressed in mouse Ltk cells at 1 uM by scintillation counting relative to control. Format: cell-based. The method in brief:
as §1
Target sequence in this assay (P29274 whole entry, canonical isoform): as above

The nature of test [9]: Displacement of [3H]YM09151-2 from D2R (long isoform) dimer in lamb striatum membrane low affinity macroscopic equilibrium dissociation constant by scintillation counting. The test is classed as cell membranes, Ovis aries. The method in brief:
as §2

The target in test [10] is Adenosine A2A receptor (Homo sapiens) (UniProt P29274). Nature of the test: Displacement of [3H]ZM241385 from human A2aR/D2R (long isoform) heteromer expressed in mouse Ltk cells by scintillation counting. The test is classed as cell-based. The gist of the method:
as §1
Target sequence in this assay (P29274 whole entry, canonical isoform): as above

Test [11] concerns the target D(2) dopamine receptor (Homo sapiens) (UniProt P14416). Put plainly: Agonist activity at human D2R receptor expressed In HEK293 cells assessed as decrease in forskolin-induced cAMP level at 10 uM. Format: functional, cell-based. Further details: scale not given: the % may be the effect or the level left. The gist of the method: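 HEK-293 cells transiently transfected with human D2R (long isoform) were kept 16 h in serum-free medium, then used 48 h after transfection. Cells were preincubated 10 min at 37 °C with 50 μM zardaverine in serum-free medium with 10 mM MgCl2. Test ligand at 10 μM was added, then 10 μM forskolin for 15 min. Cells were extracted with HClO4 and cAMP was measured by [3H]cAMP assay, as % of forskolin-induced level; three independent experiments.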

A short description of test [12]: Displacement of [3H]YM09151-2 from D2R (long isoform) dimer in lamb striatum membrane high affinity macroscopic equilibrium dissociation constant by scintillation counting. The test is classed as cell membranes, Ovis aries. The method in brief:
as §2

The term Ki denotes the dissociation constant of the complex between target and ligand, obtained from inhibition or displacement.

Structures are written as SMILES. The source made the active and inactive calls. The calls are words filed in the database; no cut-off is given here.

`CCCN(CCc1ccc(NC(=O)CCC(N)C(=O)NCCCCC(NC(=O)CCC(=O)NCCOCCOCCNC(=O)CCC(=O)NCCOCCOCCNC(=O)CCC(=O)NCCOCCOCCNC(=O)C(CCCCNC(=O)C(N)CCCCNC(=O)COc2ccc(-c3nc4c([nH]3)c(=O)n(CCC)c(=O)n4CCC)cc2)NC(C)=O)C(N)=O)cc1)C1CCc2c(O)cccc2C1` (centres undefined): the result in test [1], in test [3], in [6], in test [7], in test [8] and in [10] was Active. Further, the outcome in test [2] and in test [5] was inactive. Also, the Ki came to 50 nM in test [4], 500 nM in test [9] and 1.8 nM in [12]. In addition, the Activity in [11] came to 78%.
For `CCCN(CCc1ccc(NC(=O)CCC(N)C(=O)NCCCCC(NC(=O)CCC(=O)NCCOCCOCCNC(=O)C(CCCCNC(=O)C(N)CCCCNC(=O)COc2ccc(-c3nc4c([nH]3)c(=O)n(CCC)c(=O)n4CCC)cc2)NC(C)=O)C(N)=O)cc1)C1CCc2c(O)cccc2C1` (centres undefined), the result in [1], in test [3], in test [6], in test [7], in test [8] and in test [10] was Active. The outcome in test [2] and in test [5] was inactive. Further, the inhibition constant Ki in [4] was 59 nM; in [9] it was 7000 nM; in [12], 1.1 nM. For the same compound, in test [11], the Activity came to 87%.
